This note sets out measurements from ChEMBL document CHEMBL1128460, “Design, synthesis, and structure-activity relationships of a new series of alpha-adrenergic agonists: spiro[(1,3-diazacyclopent-1-ene)-5,2'-(1',2',3',4'- tetrahydronaphthalene)]” (J Med Chem, 1995).

One may read the EC50 as the midpoint of the concentration-response curve. High values mean a less potent agent, low ones a more potent agent.

Assay [1] is filed under the species Canis familiaris. The experiment in a line: Effective concentration for the agonist in the isolated blood vessel using in vitro femoral artery. The note with it: Canis lupus familiaris. It is filed as functional. A digest of the protocol:
(§1)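 Vessel segments from mongrel dogs (15–25 kg) anesthetized with pentobarbital (30 mg/kg iv), mounted for isometric tension in physiological saline. Equilibrated 90 min with bath changes every 30 min, rauwolscine (10^-7 M) present throughout. Primed with KCl (100 mM), then phenylephrine (1 µM). Agonist concentration–response curves run at half-log steps, giving EC50 (µM) and Emax as % of phenylephrine maximum; mean ±SD.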

The target in assay [2] is T1, Adrenergic receptor alpha (Rattus norvegicus) (UniProt P15823+P23944+P43140+P22086+P19328+P22909). Description: Alpha adrenergic activity was evaluated as maximal pressure response caused by agonist, expressed in mmHg (the maximum obtained with phenylephrine is 150 mmHg). In kind it is functional.
Assay [3] deals with T1, Adrenergic receptor alpha (Rattus norvegicus). Description: Alpha adrenergic activity was evaluated as concentration (iv) which increases the arterial pressure by 20 mmHg in the pithed rat. It is filed as functional, organism-based. The note with it: Artery.
For assay [4], the species on record is Canis familiaris. Description: Maximal contractile response obtained with the agonist (expressed as a percentage of the maximal contraction to phenylephrine in the dog saphenous vein). In kind it is functional, Canis lupus familiaris. The procedure, abridged:
as §1

A short description of assay [5]: Ratio of C20 obtained in the absence or presence of [C20 ( 0.1 mg of prazosin ) / C20 (control)]. It is filed as functional. A digest of the protocol: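 Pithed rats pretreated with tertatolol (100 mg/kg), then 10 min later with prazosin (100 µg/kg). Cumulative iv agonist doses given another 10 min later at 20 s intervals. Arterial pressure recorded, C20 (dose giving +20 mmHg) determined. Ratio calculated as C20(prazosin)/C20(control); 3–6 determinations.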

The species named for assay [6] is Canis familiaris. The experiment in a line: Maximal contractile response obtained with the agonist (expressed as a percentage of the maximal contraction to phenylephrine in the dog femoral artery). It is filed as functional, Canis lupus familiaris. The procedure, abridged:
as §1

The species named for assay [7] is Canis familiaris. The experiment in a line: Effective concentration for the agonist in the isolated blood vessel using in vitro saphenous vein. It is filed as functional. The note with it: Canis lupus familiaris. The procedure, abridged: as §1
A short description of assay [8]: Ratio of C20 obtained in the absence or presence of [C20 (1 mg of yohimbine.) / C20 (control)]. In kind it is functional. A digest of the protocol:
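Pithed rat arterial pressure assay with tertatolol (100 mg/kg) pretreatment, then yohimbine (1 mg/kg) 10 min later. Cumulative iv agonist doses given at 20 s intervals after a further 10 min, C20 (+20 mmHg dose) obtained. Ratio expressed as C20(yohimbine)/C20(control); 3–6 determinations.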

Turning to `NC1=NC2(CCc3ccccc3C2)CO1` (stereo unspecified), the EC50 was 26 µM in the assay listed under Canis familiaris [1] and 2.3 µM in the assay filed under Canis familiaris [7]. The compound also came in with a Max in assay [2] of 95 mmHg. The same compound gave a C20 in assay [3] of 5.2 µg/kg. Also, the figures for the Emax in the assay listed under Canis familiaris [4] and in the assay filed under Canis familiaris [6] were 76 and 18, respectively. For the same compound, the Ratio in assay [5] turned out to be 3.5; in assay [8], 19.6.

For the compound `CCOc1ccc(OC)c2c1CCC1(CN=CN1)C2` (stereo unspecified), the EC50 worked out at 0.08 µM in the assay filed under Canis familiaris [1] and 0.8 µM in the assay filed under Canis familiaris [7]. In assay [2], this compound gave a Max of 147 mmHg. In assay [3], this compound yielded a C20 of 0.06 µg/kg. Moreover, the values for the Emax in the assay filed under Canis familiaris [4] and in the assay filed under Canis familiaris [6] were 98 and 85, respectively. The Ratio in assay [5] turned out to be 21.5; in assay [8], 4.8.

Compound `CC(C)(C)c1ccc2c(c1)CC1(CC2)CN=CN1` (stereo unspecified) registered a Max in assay [2] of 45 mmHg. This compound came in with a C20 in assay [3] of 465 µg/kg. The Emax is reported as 35 in the assay listed under Canis familiaris [4] and 0 in the assay listed under Canis familiaris [6]. Moreover, the Ratio in assay [5] turned out to be 1.7; in assay [8] it was 1.6. Moreover, a half-maximal response in the assay filed under Canis familiaris [7] (EC50) required 40 µM.

In turn, `C1=NC2(CCc3ccccc3C2)CO1` (stereo unspecified) showed a Max in assay [2] of 38 mmHg. The same compound had a C20 in assay [3] of over 10000 µg/kg. Further, the Emax in the assay filed under Canis familiaris [4] and in the assay listed under Canis familiaris [6] was 0 throughout.

Take `Clc1cccc2c1CCC1(CN=CN1)C2` (stereo unspecified): the Max in assay [2] came to 125 mmHg. Moreover, the C20 in assay [3] worked out at 7 µg/kg. The Ratio in assay [5] came out at 1.3; in assay [8] it was 2.8.

The compound `CCc1ccc2c(c1)CC1(CC2)CN=CN1` (stereo unspecified) gave a Max in assay [2] of 61 mmHg. Also, the C20 in assay [3] worked out at 209 µg/kg. In addition, the Emax turned out to be 50 in the assay filed under Canis familiaris [4] and 0 in the assay listed under Canis familiaris [6]. Besides, the Ratio in assay [5] stood at 2.5; in assay [8], 2.6. This compound also gave an EC50 in the assay filed under Canis familiaris [7] of 75 µM.

Take `CC(C)Oc1ccc2c(c1)CCC1(CN=CN1)C2` (stereo unspecified): the Max in assay [2] is 62 mmHg. In assay [3], this compound came in with a C20 of 74 µg/kg. Also, the values for the Emax in the assay filed under Canis familiaris [4] and in the assay listed under Canis familiaris [6] were 15 and 0, respectively. In addition, the Ratio in assay [5] came out at 11; in assay [8], 66. The compound further had an EC50 in the assay filed under Canis familiaris [7] of 3.9 µM.

The compound `CC1=NC2(CCc3ccccc3C2)CN1` (stereo unspecified) gave a Max in assay [2] of 113 mmHg. Moreover, the C20 in assay [3] was 166 µg/kg. Also, the Emax in the assay listed under Canis familiaris [4] came out at 23; in the assay listed under Canis familiaris [6], 0. For the same compound, the Ratio in assay [5] is 1.8; in assay [8] it was 5.3. The same compound returned an EC50 in the assay filed under Canis familiaris [7] of 400 µM.

Take `COc1ccc(Cl)c2c1CCC1(CN=CN1)C2` (stereo unspecified): the figures for the EC50 in the assay filed under Canis familiaris [1] and in the assay filed under Canis familiaris [7] were 0.27 µM and 0.027 µM, respectively. Also, the Emax in the assay filed under Canis familiaris [4] worked out at 106; in the assay listed under Canis familiaris [6] it was 102.

As to `FC(F)(F)c1ccc2c(c1)CC1(CC2)CN=CN1` (stereo unspecified), in assay [2], the Max stood at 55 mmHg. The same compound yielded a C20 in assay [3] of 320 µg/kg. This compound showed an Emax in the assay filed under Canis familiaris [4] of 7. Also, the values for the Ratio in assay [5] and in assay [8] were 10 and 2.7, respectively.

The compound `COc1cc2c(cc1OC)CC1(CC2)CN=CN1` (stereo unspecified) showed a Max in assay [2] of 129 mmHg. In assay [3], this compound displayed a C20 of 98 µg/kg. The Ratio in assay [5] was determined as 1.8.

`Fc1cc(F)c2c(c1)CC1(CC2)CN=CN1` (stereo unspecified) had a Max in assay [2] of 84 mmHg. Further, the C20 in assay [3] came to 31 µg/kg. Besides, the Emax in the assay listed under Canis familiaris [4] worked out at 35; in the assay filed under Canis familiaris [6], 0. Moreover, the figures for the Ratio in assay [5] and in assay [8] were 2.4 and 5.7, respectively. In the assay listed under Canis familiaris [7], this compound yielded an EC50 of 6.3 µM.

Regarding `CN1C=NC2(CCc3ccccc3C2)C1` (stereo unspecified), the Max in assay [2] was found to be 77 mmHg. Further, in assay [3], the C20 was 150 µg/kg. Further, the Emax is reported as 31 in the assay listed under Canis familiaris [4] and 0 in the assay filed under Canis familiaris [6]. In addition, the Ratio in assay [5] was 2.1; in assay [8], 2.5. Moreover, in the assay listed under Canis familiaris [7], the EC50 amounted to 25 µM.

On to `Clc1cc2c(cc1Cl)CC1(CC2)CN=CN1` (stereo unspecified), for which the Max in assay [2] amounted to 101 mmHg. In assay [3], this compound registered a C20 of 33 µg/kg. For the same compound, the Emax in the assay listed under Canis familiaris [4] was 36; in the assay listed under Canis familiaris [6], 0. Also, the values for the Ratio in assay [5] and in assay [8] were 7 and 3.1, respectively. Moreover, the half-maximal effective concentration (EC50) in the assay filed under Canis familiaris [7] is 44 µM.

Take `Clc1cc(Cl)c2c(c1)CCC1(CN=CN1)C2` (stereo unspecified): the 50% effective concentration (EC50) in the assay listed under Canis familiaris [1] turned out to be 8 µM; in the assay filed under Canis familiaris [7] it was 6 µM. The compound also came in with a Max in assay [2] of 137 mmHg. In assay [3], this compound registered a C20 of 4.2 µg/kg. In addition, the Emax in the assay listed under Canis familiaris [4] is given as 100; in the assay filed under Canis familiaris [6], 75.
